Gli-Sufu antag – antagonists of Gli-Sufu signaling; AID 588413; Sufu-KO-LIGHT fibroblasts, Gli luciferase reporter luminescence; inhibition, % at 5 µM; 340,000 tested, 0.74% active;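 active means inhibition above about 55%, limit read from the data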;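 further: 0% = DMSO-treated cells and 100% = wells with medium but no cells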
NR2E3 ag-1 – agonists of human nuclear receptor NR2E3; Q9Y5X4; GST-NR2E3/biotin-RetCOR TR-FRET, 1536-well; inhibition of corepressor binding, % at 4.78 µM; 320,000 tested, 0.12% active; AID 2300;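 active means percent inhibition above the cutoff of mean plus 3 SD of all tested compounds, set per screening campaign, cut at about 20% in these data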;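 further: 0% = DMSO wells and 100% = biotin wells as full block of FRET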
Target sequence (Q9Y5X4 whole entry, looked up): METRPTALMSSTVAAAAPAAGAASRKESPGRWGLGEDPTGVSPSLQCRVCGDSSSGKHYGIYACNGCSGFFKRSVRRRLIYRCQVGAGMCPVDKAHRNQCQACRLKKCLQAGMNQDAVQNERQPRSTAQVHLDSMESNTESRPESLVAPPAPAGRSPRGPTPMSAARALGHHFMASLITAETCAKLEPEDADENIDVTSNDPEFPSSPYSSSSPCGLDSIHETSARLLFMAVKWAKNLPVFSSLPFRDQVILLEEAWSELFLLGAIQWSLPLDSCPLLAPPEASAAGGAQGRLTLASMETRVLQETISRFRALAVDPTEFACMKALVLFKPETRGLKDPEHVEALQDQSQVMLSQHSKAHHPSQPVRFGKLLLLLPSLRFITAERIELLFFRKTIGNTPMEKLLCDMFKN
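System: GST-tagged NR2E3 plus biotinylated RetCOR corepressor; Amount: 1.35 nM GST-tagged NR2E3 final; Dosing: single nominal compound dose of 4.8 µM; Schedule: 5 h incubation at 4 °C; Technique: TR-FRET with europium anti-GST and streptavidin-D2, 340 nm excitation; Controls: biotin wells as high control, 0.6% DMSO wells as low control.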
697 NFkB inh – inhibitors of the PMA/ionomycin-induced NF-kB reporter in 697 B cells. inhibition, % at 4 µM. 697 B-cell NF-kB luciferase reporter, 16 h. 330,000 tested, 0.33% active; in the data active means inhibition above about 35%
GalR3 antag – human GalR3 antagonism; O60755; inhibition, % at 3 µM; 360,000 tested, 0.44% active; HEK293 GalR3-CNG cAMP membrane potential fluorescence; galR3 body fused to GalR1 C-terminus;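 active means inhibition above the screen-wide average plus 3 SD, cut at about 13% in these data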;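 further: forskolin and galanin both at EC90 stimulate the cells; cAMP rise reported by CNG channel membrane potential dye signal; 0% = forskolin plus galanin with DMSO and 100% = forskolin alone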
Target sequence (O60755 1-299 limits assumed): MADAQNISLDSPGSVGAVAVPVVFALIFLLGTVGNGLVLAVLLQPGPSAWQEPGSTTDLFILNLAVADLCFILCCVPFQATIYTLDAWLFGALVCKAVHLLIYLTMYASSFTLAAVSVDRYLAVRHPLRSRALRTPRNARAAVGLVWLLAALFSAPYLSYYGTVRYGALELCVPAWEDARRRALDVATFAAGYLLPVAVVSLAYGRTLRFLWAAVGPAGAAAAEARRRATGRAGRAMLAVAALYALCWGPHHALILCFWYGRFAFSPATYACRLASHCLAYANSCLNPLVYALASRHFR
NR2E3 ag-2 – agonists of human NR2E3 nuclear receptor; CHO-S Gal4-NCOR/VP16-NR2E3 two-hybrid, luciferase; inhibition of corepressor binding, % at 3.98 µM; 360,000 tested, 0.35% active;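 active means inhibition above the mean of all tested compounds plus 3 SD, cut at about 70% in these data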;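 further: 0% = DMSO with NR2E3 transfected cells and 100% = cells lacking NR2E3 construct; higher means lower luciferase signal from less NR2E3 corepressor binding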
Jurkat NFkB inh – inhibitors of the PMA/ionomycin-induced NF-kB reporter in Jurkat cells | PMA/ionomycin-induced NF-kB luciferase reporter, luminescence | inhibition, % at 4 µM | 330,000 tested, 0.53% active; in the data active means inhibition above about 50%
Gli-Sufu confirm – Gli-SUFU antagonism confirmation, single concentration; shares compounds with Gli-Sufu antag; Sufu-KO-LIGHT cells, Gli luciferase reporter, luminescence; inhibition, % at 5 µM; 2,500 tested, 40% active;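 active means mean inhibition at 5 µM reaching about 45%, limit read from the data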;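 further: plate controls were DMSO-treated cells for no effect and wells lacking cells for full effect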
Gli cytotox – cytotoxicity counter-screen for Gli-SUFU antagonists. shares compounds with Gli-Sufu antag. Sufu-KO-LIGHT cells cytotoxicity, ATP luminescence. cytotoxicity, % at 5 µM. 2,500 tested, 32% active;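 active means mean cytotoxicity at 5 µM above about 25%, limit read from the data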;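 further: cells exposed to compound overnight for roughly 16 to 18 hours; plate controls were DMSO wells with cells for no effect and medium without cells for full effect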
Wnt3a cs – counter-screen for Gli-SUFU antagonists: Wnt3a reporter inhibition. inhibition, % at 6.25 µM. 2,500 tested, 20% active. Wnt-LIGHT cells, Wnt3a-driven luciferase reporter, luminescence. shares compounds with Gli-Sufu antag. AID 651995;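 active means mean inhibition above about 25%, limit read from the data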
* marks the source's active call; other numbers are inactive results; . = no result given. Shown are actives, neighbours in structure and some others; about 1.8% of the full set was active somewhere.

SMILES | Gli-Sufu antag | NR2E3 ag-1 | 697 NFkB inh | GalR3 antag | NR2E3 ag-2 | Jurkat NFkB inh | Gli-Sufu confirm | Gli cytotox | Wnt3a cs
O=C(Nc1ccccc1)N1CCC(C(=O)N2CCCC(C(F)(F)F)C2)CC1 (stereo not drawn) | 92* | 3 | 11 | -2 | -32 | -4 | 23 | 14 | -47
COC(C[C@@H]1O[C@@H]1[C@H](O)[C@@H](C)OCc1ccccc1)OC | 3 | 3 | -6 | -7 | -16 | -20 | . | . | .
COc1cc(/C=N/NC(=O)c2ccccc2O)ccc1OC(=O)CC1SC(=O)NC1=O (stereo not drawn) | 58* | 0 | 9 | -6 | -7 | 1 | 7 | 7 | -48
CC(=O)N1CC=CC1(CC(C)C)C(=O)NCCc1c[nH]c2ccccc12 (stereo not drawn) | 95* | 3 | -20 | -5 | 5 | -6 | 26 | -4 | -22
CCOC(=O)CSc1c(-c2cccs2)[nH]c2ccccc12 | 52 | 1 | 2 | -3 | 4 | 3 | 65* | 4 | 14
C[C@@H]1COC(=O)[C@H](NC(=O)OCC2c3ccccc3-c3ccccc32)C/C=C\C[C@@H](CC(=O)N[C@@H](CO)Cc2ccccc2)C(=O)N1 | 59* | . | 3 | -2 | 5 | -3 | 57* | 19 | -59
Cc1ccc(-c2c[n+](Cc3cccc(Cl)c3)c3n2CCC3)cc1 | 79* | 4 | -41 | -3 | -22 | 21 | 82* | 36* | 19
CCCCCC(=O)NC1CCCCN(C)C1=O (stereo not drawn) | . | . | . | -6 | . | . | . | . | .
CN1CCc2nc(NC(=O)c3cccc(OC(F)F)c3)sc2C1 | 68* | 2 | -29 | -2 | -28 | -36 | 10 | 11 | -101
CCC1CCCCN1C(=S)NN=C(C)c1ccccn1 (stereo not drawn) | . | . | . | -9 | . | . | . | . | .
Cc1ccccc1C(=O)N1CCN(C(=O)C(=O)c2cccc(C(F)(F)F)c2)CC1 | . | . | . | -5 | . | . | . | . | .
CN(C(=O)C1CCN(S(=O)(=O)c2cccs2)CC1)C1CCCCC1 | 0 | 1 | 11 | 4 | -12 | -4 | . | . | .
O=C(/C=C/c1ccc(OCc2ccccc2)c(OCc2ccccc2)c1)c1cccnc1 | 53 | 0 | -1 | 1 | -1 | 5 | 25 | 15 | -20
CC(=O)C1=C(C)N(Cc2ccc(Cl)cc2)C(=S)NC1c1ccc(Cl)cc1 (stereo not drawn) | . | . | . | -4 | . | . | . | . | .
CCc1c(C)sc2nc(C(C)C)nc(SCC(=O)N3CCc4ccccc4C3)c12 | 83* | 2 | -11 | -8 | . | -3 | 85* | 41* | 13
CCOc1ccc(/C=C2\SC(=S)N(CCC(=O)N(CCO)c3ccccc3)C2=O)cc1 | 51 | -3 | 21 | -12 | -24 | -6 | 18 | 23 | -11
c1ccc(C2CNCCc3ccccc32)cc1 (stereo not drawn) | 5 | -5 | 7 | -12 | -44 | 13 | . | . | .
COc1cccc(-c2nc(CS(=O)(=O)CC(=O)NCCCN3CCOCC3)c(C)o2)c1 | -10 | 1 | 19 | 5 | 3 | 5 | . | . | .
CC(C)c1ccc(S(=O)(=O)/N=C2/C=C(Sc3ncn[nH]3)C(=O)c3ccccc32)cc1 | -3 | 7 | . | . | 67 | . | . | . | .
CC(=O)c1ccc(N2CCN(c3ccc(C(F)(F)F)cn3)CC2)cc1 | 52 | 5 | . | -4 | -8 | . | 52* | 11 | -58
COc1cc(C)c(C)cc1S(=O)(=O)N1CCN(Cc2ccccc2)CC1 | 50 | 1 | -42 | 2 | -10 | -28 | 18 | -4 | 14
Cc1c(Cl)cccc1NC(=O)NN1CCN(C)CC1 | 95* | . | 12 | -1 | 13 | -5 | 10 | 24 | -7
CCCCS(=O)(=O)N1CCCc2nc(-c3ccc(Br)cc3)ccc21 | . | . | . | -1 | . | . | . | . | .
COc1ccccc1NS(=O)(=O)c1ccc2oc(SCC(C)=O)nc2c1 | 8 | 3 | -16 | -9 | 42 | 17 | . | . | .
CC(C)[C@H](NC(=O)c1ccco1)C(=O)N(C)Cc1ccc(C(F)(F)F)cc1 | -21 | -1 | -14 | -9 | 7 | -3 | . | . | .
SMILES | Gli-Sufu antag | NR2E3 ag-1 | 697 NFkB inh | GalR3 antag | NR2E3 ag-2 | Jurkat NFkB inh | Gli-Sufu confirm | Gli cytotox | Wnt3a cs
Cc1ccc(N2CC(C(=O)Nc3nc4ccc(S(C)(=O)=O)cc4s3)CC2=O)cc1C (stereo not drawn) | 51 | 0 | 8 | -10 | -11 | 5 | 19 | 13 | -43
CCOC(=O)c1[nH]c2ccccc2c1NC(=O)CC(C)C | 54 | 1 | -11 | 2 | 21 | -17 | 23 | 9 | -19
Cc1nc(Nc2ccc(F)cc2)nc(Nc2ccc(F)cc2)c1[N+](=O)[O-] | 53 | 1 | -15 | -1 | -9 | -2 | 13 | -2 | 42*
O=C1CN(C(=O)c2ccccc2)c2ccccc2N1 | 7 | 1 | 16 | 2 | -6 | 9 | . | . | .
COc1cc(NC(=O)COc2ccc(C)c(C)c2)ccc1NC(=O)c1ccco1 | -10 | 3 | 0 | -5 | -30 | 8 | . | . | .
O=C(c1ccccc1)c1ccc(OCCOCCN2CCN(Cc3ccccc3)CC2)cc1 | 68* | 3 | 4 | -6 | 33 | 13 | 20 | 11 | -38
CCN1CCN(C(=O)CCNC(=O)Cn2ccc3ccccc3c2=O)CC1 | 6 | -2 | 17 | -2 | 3 | 7 | . | . | .
C=CCNc1ccc2c(c1)OC[C@H](CC(C)C)NS2(=O)=O | . | . | . | -4 | . | . | . | . | .
O=S1(=O)CCSC[C@@H](CN2CCCC2)N1 | . | . | . | -6 | . | . | . | . | .
CCCCCCCCN1C(=O)[C@@H](CC(=O)NCc2cccs2)C[C@@]2(C(=O)OC)C1=C[C@H](C1CCCC1)O[C@@H]2C | . | . | . | -7 | . | . | . | . | .
CCCOc1ccc(C2C(C(=O)c3cc4ccccc4o3)=C(O)C(=O)N2c2cc(C)on2)cc1 (stereo not drawn) | 27 | 15 | 14 | -1 | -20 | -11 | . | . | .
Cc1nn(C)c(C)c1NC(=O)c1ccnn1C | 4 | -1 | 8 | 0 | 5 | 8 | . | . | .
CC1CCCCC1NC(=O)CN1c2cccc3cccc(c23)S1(=O)=O (stereo not drawn) | 9 | 2 | -1 | -4 | 0 | -2 | . | . | .
COc1ccc(OC)c(CN2CCCC(CO)C2)c1 (stereo not drawn) | 59* | -2 | 16 | 3 | 1 | 5 | 17 | -4 | 11
CN(Cc1ccc(OCC(O)CN2CCCCC2)cc1)Cc1ccnc2ccccc12 (stereo not drawn) | 65* | . | . | -9 | 29 | . | 46* | 21 | 11
